Active and inactive are the calls of the source. The calls are words filed in the database; no cut-off is given here.
Experiments:
[1] = target: Muscarinic acetylcholine receptor (Rattus norvegicus) (UniProt P08482+P08483+P08485+P08911+P10980); test: Inhibition of rat muscarinic receptor at 10 uM
Rattus norvegicus [2] = species on record: Rattus norvegicus; test: Inhibition of rat Opiate receptor at 10 uM
Rattus norvegicus [3] = species on record: Rattus norvegicus; test: Inhibition of rat 5-HT receptor at 10 uM
[4] = target: 5-hydroxytryptamine receptor 1A (Homo sapiens) (UniProt P08908); test: Inhibition of human 5-HT1A receptor at 10 uM
Sequence of 5-hydroxytryptamine receptor 1A (Homo sapiens) (P08908 whole entry): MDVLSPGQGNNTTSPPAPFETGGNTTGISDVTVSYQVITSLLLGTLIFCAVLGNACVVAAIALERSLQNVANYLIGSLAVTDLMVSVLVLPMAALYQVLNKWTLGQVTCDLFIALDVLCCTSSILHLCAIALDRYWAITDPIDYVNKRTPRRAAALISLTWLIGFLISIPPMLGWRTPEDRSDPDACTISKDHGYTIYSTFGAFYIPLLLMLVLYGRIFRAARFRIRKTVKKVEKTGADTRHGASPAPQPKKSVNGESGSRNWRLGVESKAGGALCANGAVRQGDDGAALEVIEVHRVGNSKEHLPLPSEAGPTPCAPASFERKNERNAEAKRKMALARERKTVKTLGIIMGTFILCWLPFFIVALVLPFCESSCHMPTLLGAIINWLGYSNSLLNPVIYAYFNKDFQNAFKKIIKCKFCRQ

[5] = target: 5-hydroxytryptamine receptor 2B (Homo sapiens) (UniProt P41595); test: Inhibition of human 5-HT2B receptor at 10 uM
Sequence of 5-hydroxytryptamine receptor 2B (Homo sapiens) (P41595 whole entry): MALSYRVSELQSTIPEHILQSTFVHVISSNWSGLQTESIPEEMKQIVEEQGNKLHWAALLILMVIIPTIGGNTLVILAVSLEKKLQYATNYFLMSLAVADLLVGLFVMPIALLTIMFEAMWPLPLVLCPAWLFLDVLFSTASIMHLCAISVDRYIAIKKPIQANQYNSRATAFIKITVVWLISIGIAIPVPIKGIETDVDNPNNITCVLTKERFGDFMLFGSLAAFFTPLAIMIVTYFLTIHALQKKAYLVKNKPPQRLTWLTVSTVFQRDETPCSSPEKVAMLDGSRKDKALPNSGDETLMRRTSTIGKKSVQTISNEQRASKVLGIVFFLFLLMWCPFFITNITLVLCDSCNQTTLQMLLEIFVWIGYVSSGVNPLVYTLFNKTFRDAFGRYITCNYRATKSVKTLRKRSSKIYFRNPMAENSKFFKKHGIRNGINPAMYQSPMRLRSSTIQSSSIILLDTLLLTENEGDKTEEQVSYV

Homo sapiens = species on record: Homo sapiens; test: Inhibition of human sst receptor at 10 uM
[6] = target: Glucocorticoid receptor (Homo sapiens) (UniProt P04150); test: Inhibition of human GR at 10 uM
[7] = target: Estrogen receptor (Homo sapiens) (UniProt P03372); test: Inhibition of human ERalpha at 10 uM
Sequence of Estrogen receptor (Homo sapiens) (P03372 whole entry): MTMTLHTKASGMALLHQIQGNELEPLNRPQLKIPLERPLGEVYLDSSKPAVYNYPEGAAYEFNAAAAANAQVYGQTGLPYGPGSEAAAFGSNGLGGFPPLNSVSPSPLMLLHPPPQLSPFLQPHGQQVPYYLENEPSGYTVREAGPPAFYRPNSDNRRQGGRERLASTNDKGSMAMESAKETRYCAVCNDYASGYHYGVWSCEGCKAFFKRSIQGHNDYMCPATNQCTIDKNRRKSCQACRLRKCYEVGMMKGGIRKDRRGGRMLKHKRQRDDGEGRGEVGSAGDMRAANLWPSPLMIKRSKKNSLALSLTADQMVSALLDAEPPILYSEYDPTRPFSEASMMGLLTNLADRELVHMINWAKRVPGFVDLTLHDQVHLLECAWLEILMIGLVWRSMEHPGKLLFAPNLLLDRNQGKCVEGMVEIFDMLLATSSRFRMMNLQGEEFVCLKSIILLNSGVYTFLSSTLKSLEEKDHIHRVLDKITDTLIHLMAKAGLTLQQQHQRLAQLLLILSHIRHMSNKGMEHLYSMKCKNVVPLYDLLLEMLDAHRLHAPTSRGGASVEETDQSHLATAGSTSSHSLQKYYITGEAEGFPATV

[8] = target: Progesterone receptor (Homo sapiens) (UniProt P06401); test: Inhibition of human PR at 10 uM
Rattus norvegicus [9] = species on record: Rattus norvegicus; test: Inhibition of rat sodium channel site2 at 10 uM
Rattus norvegicus [10] = species on record: Rattus norvegicus; test: Inhibition of rat chloride channel at 10 uM
[11] = target: Sodium-dependent noradrenaline transporter (Homo sapiens) (UniProt P23975); test: Inhibition of human NE transporter at 10 uM
[12] = target: Sodium-dependent dopamine transporter (Rattus norvegicus) (UniProt P23977); test: Inhibition of rat DA transporter at 10 uM
Sequence of Sodium-dependent dopamine transporter (Rattus norvegicus) (P23977 whole entry): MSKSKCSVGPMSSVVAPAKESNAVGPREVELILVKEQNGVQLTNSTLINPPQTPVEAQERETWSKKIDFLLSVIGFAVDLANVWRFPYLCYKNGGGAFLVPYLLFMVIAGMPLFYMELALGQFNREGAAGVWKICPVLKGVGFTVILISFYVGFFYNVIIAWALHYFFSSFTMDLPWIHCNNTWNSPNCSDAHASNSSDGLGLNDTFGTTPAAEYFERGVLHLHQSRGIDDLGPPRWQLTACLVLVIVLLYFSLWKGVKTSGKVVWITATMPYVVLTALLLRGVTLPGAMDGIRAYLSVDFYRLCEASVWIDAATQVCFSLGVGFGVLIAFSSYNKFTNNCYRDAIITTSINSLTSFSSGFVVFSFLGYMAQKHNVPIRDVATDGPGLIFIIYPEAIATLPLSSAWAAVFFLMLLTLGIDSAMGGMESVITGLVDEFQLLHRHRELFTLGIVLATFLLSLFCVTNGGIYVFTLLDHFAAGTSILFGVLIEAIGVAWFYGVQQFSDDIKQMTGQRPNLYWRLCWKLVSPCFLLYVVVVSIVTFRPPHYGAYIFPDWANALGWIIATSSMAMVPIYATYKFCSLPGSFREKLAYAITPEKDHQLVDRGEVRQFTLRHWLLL

Rattus norvegicus [13] = species on record: Rattus norvegicus; test: Inhibition of rat choline transporter at 10 uM
Rattus norvegicus [14] = species on record: Rattus norvegicus; test: Inhibition of rat GABA transporter at 10 uM
Trypsin = Trypsin (Homo sapiens, UniProt P07477+P07478+P35030); test: Inhibition of human trypsin; type: protein assay
[15] = Inhibition of human Tryptase
Plasma [16] = test: Anticoagulant activity in Sprague-Dawley rat plasma assessed as concentration required to double the prothrombin based clotting at 30 mg/kg, id; type: functional; settings: route intraduodenal
Rattus norvegicus [17] = test: Anticoagulant activity against Sprague-Dawley rat arterial thrombosis model induced by topical application of Fecl2; type: functional; settings: Rattus norvegicus, Sprague-Dawley, oral
How it was run: (§1)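 Rat carotid artery thrombosis: vehicle (PEG-400) or compound given by 1 mL/kg gavage at 0 min (5, 10, 15, 30 mg/kg; n = 5, 6, 6, 4; vehicle n = 8), with aspirin 10 mg/kg iv 15 min before FeCl2. Rats anesthetized at 30 min. 50% FeCl2 applied topically at 60 min for 10 min. Thrombus weight taken 1 h later. ANOVA with Dunnett's test.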

Rattus norvegicus [18] = test: Anticoagulant activity in Fecl2-induced po dosed Sprague-Dawley rat vena cava thrombosis model assessed as inhibition of thrombus weight; type: functional
How it was run: (§2)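 Rat vena cava thrombosis: vehicle (PEG-400) or compound at 5, 10, 15, 30 mg/kg (n = 5 per group) given by 1 mL/kg gavage at 0 min. Rats anesthetized at 30 min. 15% FeCl2 applied topically to the vena cava at 60 min for 2 min. Thrombus weight determined 1 h after FeCl2.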

Rattus norvegicus [19] = test: Anticoagulant activity in Fecl2-induced Sprague-Dawley rat vena cava thrombosis model assessed as inhibition of thrombus weight at 15 mg/kg, po; type: functional; how it was run: as §2
Rattus norvegicus [20] = test: Anticoagulant activity against […] Sprague-Dawley rat carotid artery thrombosis assessed as decreasing thrombosis weight at 10 mg/kg, po; type: functional; parameters: scale not given: the % may be the effect or the level left; how it was run: as §1
[21] = target: Beta-2 adrenergic receptor (Homo sapiens) (UniProt P07550); test: Inhibition of human beta-2 adrenergic receptor at 10 uM
Sequence of Beta-2 adrenergic receptor (Homo sapiens) (P07550 whole entry, looked up): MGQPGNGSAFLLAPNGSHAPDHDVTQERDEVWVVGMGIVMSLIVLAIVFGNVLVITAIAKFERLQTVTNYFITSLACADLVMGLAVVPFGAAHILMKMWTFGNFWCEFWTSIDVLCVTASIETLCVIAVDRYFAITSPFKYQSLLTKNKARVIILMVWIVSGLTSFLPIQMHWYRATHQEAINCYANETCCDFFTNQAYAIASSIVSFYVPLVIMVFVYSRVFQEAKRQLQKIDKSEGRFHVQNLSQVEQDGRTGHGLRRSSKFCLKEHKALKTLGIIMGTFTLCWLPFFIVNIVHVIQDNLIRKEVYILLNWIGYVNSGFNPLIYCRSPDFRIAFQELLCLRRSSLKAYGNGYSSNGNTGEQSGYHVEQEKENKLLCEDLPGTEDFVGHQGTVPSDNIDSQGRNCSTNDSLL

[22] = target: Beta-1 adrenergic receptor (Homo sapiens) (UniProt P08588); test: Inhibition of human beta-1 adrenergic receptor at 10 uM
Sequence of Beta-1 adrenergic receptor (Homo sapiens) (P08588 whole entry, looked up): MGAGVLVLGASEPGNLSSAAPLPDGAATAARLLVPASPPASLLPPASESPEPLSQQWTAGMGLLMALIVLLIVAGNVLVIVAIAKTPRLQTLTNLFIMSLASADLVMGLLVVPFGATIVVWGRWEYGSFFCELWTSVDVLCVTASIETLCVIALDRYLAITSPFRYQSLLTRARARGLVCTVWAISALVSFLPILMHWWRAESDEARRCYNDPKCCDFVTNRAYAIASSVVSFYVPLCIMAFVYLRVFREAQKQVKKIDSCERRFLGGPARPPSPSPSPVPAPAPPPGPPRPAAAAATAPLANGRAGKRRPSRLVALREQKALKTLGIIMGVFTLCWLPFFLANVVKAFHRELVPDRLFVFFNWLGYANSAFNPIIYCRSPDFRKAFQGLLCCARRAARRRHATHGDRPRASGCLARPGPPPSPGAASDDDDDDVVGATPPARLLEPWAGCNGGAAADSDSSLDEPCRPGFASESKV

[23] = target: Adrenergic receptor alpha-2 (Rattus norvegicus) (UniProt P22086+P19328+P22909); test: Inhibition of rat alpha-2 adrenergic receptor at 10 uM
[24] = target: Adrenergic receptor alpha-1 (Rattus norvegicus) (UniProt P15823+P23944+P43140); test: Inhibition of rat alpha-1 adrenergic receptor at 10 uM
[25] = target: Adenosine receptor A1 (Homo sapiens) (UniProt P30542); test: Inhibition of human A1 receptor at 10 uM
Sequence of Adenosine receptor A1 (Homo sapiens) (P30542 whole entry): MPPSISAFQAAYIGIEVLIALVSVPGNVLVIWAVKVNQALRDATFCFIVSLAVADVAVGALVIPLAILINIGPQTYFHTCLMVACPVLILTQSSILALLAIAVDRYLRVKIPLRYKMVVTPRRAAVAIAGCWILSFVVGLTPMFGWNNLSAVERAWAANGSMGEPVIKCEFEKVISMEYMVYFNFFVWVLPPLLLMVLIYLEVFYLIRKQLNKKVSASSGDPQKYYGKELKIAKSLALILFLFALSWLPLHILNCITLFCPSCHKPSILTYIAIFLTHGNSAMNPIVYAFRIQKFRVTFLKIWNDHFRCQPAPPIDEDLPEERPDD

[26] = Inhibition of sodium channel
Plasma [27] = test: Anticoagulant activity in human plasma assessed as concentration required to double the prothrombin based clotting time after 30 seconds; type: functional
How it was run: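 Human plasma prothrombin-based clotting time; value is the inhibitor concentration that doubles the clotting time, averaged from two independent determinations.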

[28] = target: Cholecystokinin receptor type A (Homo sapiens) (UniProt P32238); test: Inhibition of human CCKA receptor at 10 uM
Sequence of Cholecystokinin receptor type A (Homo sapiens) (P32238 whole entry): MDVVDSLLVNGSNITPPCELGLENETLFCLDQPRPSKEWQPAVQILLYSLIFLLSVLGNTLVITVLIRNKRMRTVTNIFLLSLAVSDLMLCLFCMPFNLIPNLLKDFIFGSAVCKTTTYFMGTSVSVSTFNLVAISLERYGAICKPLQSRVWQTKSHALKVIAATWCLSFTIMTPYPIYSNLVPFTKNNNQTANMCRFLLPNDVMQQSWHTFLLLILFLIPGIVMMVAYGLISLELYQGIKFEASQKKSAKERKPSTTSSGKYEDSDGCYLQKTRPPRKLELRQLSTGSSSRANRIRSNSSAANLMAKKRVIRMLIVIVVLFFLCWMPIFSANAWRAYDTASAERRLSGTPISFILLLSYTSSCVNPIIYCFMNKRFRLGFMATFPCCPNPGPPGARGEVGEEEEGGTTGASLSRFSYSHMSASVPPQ

[29] = target: D(1A) dopamine receptor (Homo sapiens) (UniProt P21728); test: Inhibition of human dopamine D1 receptor at 10 uM
Sequence of D(1A) dopamine receptor (Homo sapiens) (P21728 whole entry): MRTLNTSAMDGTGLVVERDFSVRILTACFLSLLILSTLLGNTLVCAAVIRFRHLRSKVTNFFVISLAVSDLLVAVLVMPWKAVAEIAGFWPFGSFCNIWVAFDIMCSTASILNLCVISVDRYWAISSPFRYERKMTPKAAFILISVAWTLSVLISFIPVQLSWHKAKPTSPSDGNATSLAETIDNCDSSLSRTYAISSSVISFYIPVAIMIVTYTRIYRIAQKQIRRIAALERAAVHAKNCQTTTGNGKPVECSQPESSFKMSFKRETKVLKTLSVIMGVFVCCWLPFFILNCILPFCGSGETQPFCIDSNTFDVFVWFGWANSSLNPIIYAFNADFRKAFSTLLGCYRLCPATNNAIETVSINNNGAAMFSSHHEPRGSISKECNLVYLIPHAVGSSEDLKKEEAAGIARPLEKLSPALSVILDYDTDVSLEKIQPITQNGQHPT

[30] = target: D(2) dopamine receptor (Homo sapiens) (UniProt P14416); test: Inhibition of human dopamine D2S receptor at 10 uM
Rattus norvegicus [31] = species on record: Rattus norvegicus; test: Inhibition of rat AMPA receptor at 10 uM
Rattus norvegicus [32] = species on record: Rattus norvegicus; test: Inhibition of rat Kainate receptor at 10 uM
[33] = target: Glutamate NMDA receptor (Rattus norvegicus) (UniProt P35439+Q00959+Q00960+Q00961+Q62645+Q8VHN2+Q9R1M7); test: Inhibition of rat NMDA receptor at 10 uM; type: protein-complex assay
[34] = target: Histamine H1 receptor (Cavia porcellus) (UniProt P31389); test: Inhibition of guinea pig H1 receptor
[35] = target: Histamine H2 receptor (Cavia porcellus) (UniProt P47747); test: Inhibition of guinea pig H2 receptor at 10 uM
Sequence of Histamine H2 receptor (Cavia porcellus) (P47747 whole entry): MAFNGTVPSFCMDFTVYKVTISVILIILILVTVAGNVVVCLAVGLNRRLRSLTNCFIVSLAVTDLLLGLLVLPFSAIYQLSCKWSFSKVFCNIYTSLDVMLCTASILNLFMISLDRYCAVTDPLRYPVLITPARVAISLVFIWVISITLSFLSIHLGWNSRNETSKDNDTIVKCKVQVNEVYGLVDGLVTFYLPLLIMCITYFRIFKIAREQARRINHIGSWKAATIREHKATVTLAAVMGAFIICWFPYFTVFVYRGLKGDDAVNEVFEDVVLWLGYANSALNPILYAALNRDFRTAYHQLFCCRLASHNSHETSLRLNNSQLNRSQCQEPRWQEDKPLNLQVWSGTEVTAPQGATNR

Rattus norvegicus [36] = test: Anticoagulant activity against Sprague-Dawley rat carotid artery thrombosis induced by FeCl2 in aspirin-treated rats assessed as decreasing thrombosis weight at 15 mg/kg, po; parameters: scale not given: the % may be the effect or the level left
Rattus norvegicus [37] = test: Anticoagulant activity against Sprague-Dawley rat carotid artery thrombosis induced by FeCl2 in aspirin-treated rats assessed as decreasing thrombosis weight at 30 mg/kg, po; parameters: scale not given: the % may be the effect or the level left

SMILES: Cc1cc2cc(N/C(=N\C(=O)c3ccc(C(=O)N(C)C)nc3)N[C@H]3CCCCN(CC(=O)N4CCCC4)C3=O)ccc2o1
- Activity [1]: inactive
- Activity (Rattus norvegicus [2]): inactive
- Activity (Rattus norvegicus [3]): inactive
- Activity [4]: inactive
- Activity [5]: inactive
- Activity (Homo sapiens): inactive
- Activity [6]: inactive
- Activity [7]: inactive
- Activity [8]: inactive
- Activity (Rattus norvegicus [9]): inactive
- Activity (Rattus norvegicus [10]): inactive
- Activity [11]: inactive
- Activity [12]: inactive
- Activity (Rattus norvegicus [13]): inactive
- Activity (Rattus norvegicus [14]): inactive
- Ki (Trypsin): > 10 µM
- Ki [15]: > 30 µM
- Activity (Plasma [16]): 3.6 µM
- ED50 (Rattus norvegicus [17]): 10 mg/kg
- ED50 (Rattus norvegicus [18]): 2 mg/kg
- inhibition in vivo at 15 mg/kg (Rattus norvegicus [19]): 90%
- Activity (Rattus norvegicus [20]): 36%
- Activity [21]: inactive
- Activity [22]: inactive
- Activity [23]: inactive
- Activity [24]: inactive
- Activity [25]: inactive
- Activity [26]: inactive
- Activity (Plasma [27]): 2.5 µM
- Activity [28]: inactive
- Activity [29]: inactive
- Activity [30]: inactive
- Activity (Rattus norvegicus [31]): inactive
- Activity (Rattus norvegicus [32]): inactive
- Activity [33]: inactive
- Activity [34]: inactive
- Activity [35]: inactive
- Activity (Rattus norvegicus [36]): 31%
- Activity (Rattus norvegicus [37]): 54%

From ChEMBL document CHEMBL1156750 (Bioorg Med Chem Lett, 2009)
